HNF4A DNA FP – change in binding of human HNF4 alpha to DNA | AID 1224865 | activity change, % at 10 µM | 0.3% of 360,000 active | P41235 | HNF4a-FITC DNA binding, fluorescence polarization, 1 h; in the data active = activity change above about 30%, passing the limit was not always enough
TPT1 inhibitor – blocks Candida albicans tRNA 2'-phosphotransferase. 0.81% of 300,000 active. inhibition, % at 5 µM. recombinant caTPT1, FP RNA substrate dephosphorylation;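 active = inhibition above the mean of all tested compounds plus 3 SD, set per screening campaign, cut at about 24% in these data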;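 also: plate controls were DMSO alone for no effect and ferristatin control at 100 nM for full effect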
CSN inh – CSN deneddylation inhibition. Q92905. Purified CSN, SCF-Nedd8-OG deneddylation, fluorescence polarization. inhibition, % at 12.5 µM. 0.38% of 360,000 active. AID 651999;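 active = pattern-corrected inhibition above about 35%, with an unprinted fluorescence ratio check between 0.5 and 1.5, limit read from the data, passing the limit was not always enough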;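 also: 0% = enzyme with substrate and 100% = substrate without enzyme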
Target sequence (Q92905 whole entry, looked up, one chain of several): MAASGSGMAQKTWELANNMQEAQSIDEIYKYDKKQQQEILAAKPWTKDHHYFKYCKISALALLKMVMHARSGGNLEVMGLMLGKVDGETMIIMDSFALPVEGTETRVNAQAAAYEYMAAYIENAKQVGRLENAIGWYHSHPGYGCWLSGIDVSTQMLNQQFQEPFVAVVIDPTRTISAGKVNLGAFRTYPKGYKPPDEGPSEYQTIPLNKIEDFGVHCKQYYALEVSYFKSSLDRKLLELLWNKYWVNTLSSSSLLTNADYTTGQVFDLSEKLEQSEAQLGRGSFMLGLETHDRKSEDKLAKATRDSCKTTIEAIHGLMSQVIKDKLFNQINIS
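test system = HEK293T-derived human Csn5 enzyme | amount = 0.24 nM Csn5 enzyme, final concentration | medium = Tris/NaCl/DTT buffer, pH 7.5 | schedule = 90 min reaction at room temperature | signal = FP | evaluation = inhibition of Csn5 cleavage, % | compound dosing = single dose of 12.5 µM compound with 0.25% DMSO | probe or stimulus = 10 nM SCFSkp2-Nedd8OG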
IDE inh – inhibitors of human insulin-degrading enzyme in cells; P14735; HEK cells, FAbetaB cleavage, fluorescence polarization; inhibition, % at 5.59 µM; 0.41% of 320,000 active;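 active = percent inhibition above the average of all tested compounds plus 3 SD, set per screening campaign, cut at about 16% in these data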;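 also: IDE supplied by intact live HEK cells; FP after avidin binding of uncleaved biotin substrate so inhibition keeps polarization high; 0% = DMSO wells and 100% = 60 µM reference IDE inhibitor Ii1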
IDE cell activ – IDE (human) activation, cell-based | HEK cells, FAbeta-B cleavage, fluorescence polarization; 0% vehicle, 100% cell-free pure enzyme wells | activation, % at 5.96 µM | 0.073% of 340,000 active | AID 493087;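 active = activation above the mean of all tested compounds plus 3 SD, set per screening campaign, cut at about 17% in these data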
TPT1 inh confirm – confirmation of Candida albicans TPT1 inhibitors. AID 2149. 74% of 2,400 active. inhibition, % at 5 µM. shares compounds with TPT1 inhibitor. recombinant caTPT1, fluorescence polarization, RNase T1 coupled;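 active = inhibition above the primary screen limit, the mean inhibition of all tested compounds plus 3 SD, cut at about 25% in these data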
RNase T1 inh – counter-screen for TPT1 inhibitors: inhibitors of Aspergillus oryzae RNase T1; shares compounds with TPT1 inhibitor; RNase T1 cleavage, fluorescence polarization, 1536-well; inhibition, % at 5 µM; 83% of 2,400 active; AID 2153;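 active = inhibition above the solvent-only control well mean plus 3 SD, limit set per screening run, cut at about 23% in these data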;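 also: plate controls were DMSO wells with enzyme for no effect and wells without RNase T1 for full effect; inhibitors block cleavage so intact labeled substrate keeps polarization high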
Target sequence (P00651 whole entry, looked up): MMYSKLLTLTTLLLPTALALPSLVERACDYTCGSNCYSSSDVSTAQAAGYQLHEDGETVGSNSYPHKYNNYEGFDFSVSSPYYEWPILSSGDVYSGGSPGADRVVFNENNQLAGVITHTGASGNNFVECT
Active calls of the source: *; / = not tested or not shown. In the library only some 1.4% were active in any assay of this set; here they are far more common.

SMILES	HNF4A DNA FP	TPT1 inhibitor	CSN inh	IDE inh	IDE cell activ	TPT1 inh confirm	RNase T1 inh
COc1ccc(N/C=C2\CCOC2=O)cc1	0	7	-3	-4	4	/	/
O=C(Nc1ccccc1)c1cc(C2CCCCN2C(=O)c2ccc3c(c2)CCO3)on1 (stereo not drawn)	0	/	-5	/	/	/	/
O=C(Nc1nc2c(s1)CCCC2)c1cccc(S(=O)(=O)N2CCCc3ccccc32)c1	5	3	-11	-3	4	/	/
O=C(N/N=C/c1c(O)n(Cc2ccccc2)c(=O)c2ccccc12)c1cccnc1	42*	106*	20	14	-18	117*	120*
CCc1sc(C(=O)N(CCOC)c2c(N)n(Cc3ccccc3)c(=O)[nH]c2=O)cc1C	1	/	4	/	/	/	/
COc1nc(N)c(S(=O)(=O)c2ccccc2)cc1C#N	16	30*	12	-1	3	30*	41*
CC1CC(O)C2C3(C)CCCC2(COC3=O)C12CCC1(CCOC1=O)O2 (stereo not drawn)	0	/	-1	/	/	/	/
CNc1nc(N)c([N+](=O)[O-])c(Nc2cccc(Cl)c2)n1	3	0	6	2	/	/	/
Cc1ccc(-n2c(SCc3nc4ccccc4[nH]3)nnc2-c2ccncc2)cc1	4	1	2	3	2	/	/
COc1ccc(O)cc1CN1CCN(c2ncc(Cc3ccccc3)cn2)CC1	3	/	6	/	/	/	/
COc1ccc(C2=C/C(=C\c3cccc(OC(C)=O)c3)C(=O)O2)cc1	5	36*	3	1	7	55*	68*
O=C(O)CC/C(=N\Nc1ccc([N+](=O)[O-])cc1S(=O)(=O)N1CCOCC1)c1cccs1	-1	29*	10	1	0	41*	52*
CN(C)c1ccc(/C=N/N=C2/NC(=O)/C(=C/c3ccc([N+](=O)[O-])cc3)S2)cc1	5	44*	1	-2	-1	49*	63*
Cc1cc(C)n(/N=C/c2c[nH]c3ccccc23)c(=O)c1C#N	0	-2	1	-3	1	/	/
Cc1cc(C=C2C(=O)c3ccccc3C2=O)c(C)n1-c1cccc(C(=O)O)c1	2	31*	5	4	2	41*	51*
CCOc1ccc(N2C(=O)CS/C2=C(\C(Cl)=C(Cl)Cl)[N+](=O)[O-])cc1	35*	54*	14	-4	6	58*	70*
COC(=O)CN1C(=S)N(c2ccc(OC)cc2)C(=O)/C1=C/c1ccc(OC)cc1	5	-1	5	-2	2	/	/
N#Cc1cccc(C2CC(OCCF)=CC(=O)O2)c1 (stereo not drawn)	-2	/	1	/	/	/	/
NC(CCc1ccccc1)c1csc(Nc2ccccn2)n1 (stereo not drawn)	5	/	-7	/	/	/	/
COc1ccc(/C=C/C=C2\NC(=S)NC2=O)cc1	15	28*	-1	5	4	19	32*
C=C(C)c1cccc(C(C)(C)NC(=O)N2CCC(C)CC2)c1	-1	-1	-2	2	4	/	/
COc1cc(/C=C2\CC/C(=C\c3ccc(OCCO)c(OC)c3)C2=O)ccc1OCCO	12	107*	34	10	-7	114*	113*
O=c1[nH]ncc2c3ccccc3n(Cc3cccc(Cl)c3)c12	63*	69*	22	-9	-5	157*	137*
C[C@@H](NCCCn1cnc2c(OCc3ccccc3)ncnc21)c1cccc2ccccc12	1	/	1	/	0	/	/
O=C1S/C(=C\c2ccc(N3CCOCC3)o2)C(=O)N1Cc1ccc(F)cc1	130	142*	115	7	-29	168*	165*
C=CCn1c(=O)/c(=C2/Sc3ccccc3N2CC)s/c1=C1/C(=O)NN=C1C	/	44*	/	12	/	48*	59*
CCCCC(=O)Nc1ccc(C(=O)Nc2ccc(OC)cc2[N+](=O)[O-])cc1	95	27*	131	4	-3	54*	63*
CC(C)C(=O)NC(=S)/C=C1/N(C)c2ccccc2C1(C)C	69*	28*	48*	2	6	17	24*
